Data set [1] can be described thus: Cytotoxicity against mouse RAW 264.7 assessed as cell viability at 20 uM incubated for 24 hrs by MTT assay (reference value: 100%). As to conditions: RAW 264.7 cells, read-out: Activity. The data set is classed as cell-based, RAW264.7. In short, it runs like this: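 MTT viability of RAW264.7 cells at 20 µM, expressed as percent of DMSO vehicle control (100%); above 75% viability counted as non-toxic; doxorubicin used as control drug.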
On the technique in general: Tetrazolium assays rely on reduction of a dye to a coloured formazan, in cell work by metabolically active cells.

For data set [2], the system named is RAW264.7. Nature of the data set: Antiinflammatory activity against mouse RAW264.7 cells assessed as inhibition of TNFalpha-stimulated NF-kappaB activation by luciferase assay. Format: functional, cell-based.
Data set [3] has as its system RAW264.7. In words: Antiinflammatory activity against mouse RAW264.7 cells assessed as inhibition of LPS-stimulated NO production. The data set is classed as functional, cell-based. In short, it runs like this: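 IC50 for inhibition of NO release by LPS-stimulated RAW264.7 macrophages; IC50 taken as the mean of three independent experiments.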
The test system of data set [4] is RAW264.7. In words: Antiinflammatory activity against mouse RAW264.7 cells assessed as inhibition of LPS-stimulated NO production at 20 uM relative to control. The data set is classed as functional. The arrangement: scale not given: the % may be the effect or the level left. The procedure, abridged:
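NO production by RAW264.7 cells stimulated with LPS; inhibitory ratio expressed relative to the LPS-treated group.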

Data set [5] concerns RAW264.7. Nature of the data set: Antiinflammatory activity against mouse RAW264.7 cells assessed as reduction in LPS-induced TNFalpha mRNA expression at 3 to 6 uM incubated for 24 hrs by qRT-PCR analysis. The data set is classed as functional, cell-based. As to conditions: dose microM 3-6, time 24.0 hrs. In short, it runs like this: (§1)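 Cells co-treated with compound at several concentrations plus LPS (1 µg/mL) for 24 h; IL-6, IL-1β and TNFα mRNA by qRT-PCR, expressed as ratio to reference gene; mean ± SD, n = 3.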
A general note: Real-time PCR tracks product formation cycle by cycle.

The subject of data set [6] is RAW264.7. In words: Antiinflammatory activity against mouse RAW264.7 cells assessed as reduction in LPS-induced IL1beta mRNA expression at 3 to 6 uM incubated for 24 hrs by qRT-PCR analysis. Format: functional, cell-based. As to conditions: dose microM 3-6, time 24.0 hrs. In short, it runs like this:
as §1

In data set [7] the test system is RAW264.7. In words: Cytotoxicity against mouse RAW 264.7 assessed as reduction in cell viability up to 100 uM incubated for 24 hrs by MTT assay. The data set is classed as cell-based. The note with it: raw264.7, 24 h. In short, it runs like this:
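MTT viability of RAW264.7 cells across 0 to 100 µM, compared with vehicle control.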

The test system of data set [8] is RAW264.7. In words: Antiinflammatory activity against mouse RAW264.7 cells assessed as degradation in LPS-induced IkappaBalpha phosphorylation at 3 to 6 uM incubated for 45 mins by Western blot analysis. As to conditions: dose microM 3-6, time 45.0 min. Format: functional, cell-based. The procedure, abridged: (§2)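 RAW264.7 cells treated with a range of concentrations for 45 min; phospho-p65, p65, IκBα and β-actin detected by Western blot; three independent experiments.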

The test system of data set [9] is RAW264.7. In words: Antiinflammatory activity against mouse RAW264.7 cells assessed as reduction in LPS-induced IL6 mRNA expression at 3 to 6 uM incubated for 24 hrs by qRT-PCR analysis. Format: functional, cell-based. As to conditions: dose microM 3-6, time 24.0 hrs. The procedure, abridged:
as §1

Data set [10] concerns RAW264.7. Nature of the data set: Antiinflammatory activity against mouse RAW264.7 cells assessed as reduction in LPS-induced p65 phosphorylation at 3 to 6 uM incubated for 45 mins by Western blot analysis. The data set is classed as functional, cell-based. As to conditions: dose microM 3-6, time 45.0 min. In short, it runs like this: as §2
(In general: A western blot detects proteins with antibodies after separation by electrophoresis.)

The subject of data set [11] is RAW264.7. In words: Antiinflammatory activity against mouse RAW264.7 cells assessed as inhibition of LPS-stimulated iNOS protein expression at 3 to 6 uM preincubated followed by LPS addition by Western blot analysis. Format: functional, cell-based. The note with it: dose microM 3-6. The procedure, abridged:
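iNOS protein in LPS-stimulated RAW264.7 cells detected by Western blotting; mean ± SD, n = 3.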

In data set [12] the test system is RAW264.7. Nature of the data set: Antiinflammatory activity against mouse RAW264.7 cells assessed as inhibition of LPS-stimulated nuclear translocation of p65 at 20 uM preincubated for 1 hr followed by LPS addition and measured after 24 hrs by fluorescence microscopic method. The data set is classed as functional, cell-based. The procedure, abridged:
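RAW264.7 cells pretreated 1 h, then stimulated with LPS (1 µg/mL) or vehicle for 24 h; p65 immunostained and localisation viewed in overlaid fluorescence images; three individual experiments.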

For data set [13], the system named is RAW264.7. Nature of the data set: Antiinflammatory activity against mouse RAW264.7 cells assessed as reduction in LPS-induced IkappaBalpha phosphorylation at 3 to 6 uM incubated for 45 mins by Western blot analysis. Format: functional, cell-based. The note with it: dose microM 3-6, time 45.0 min. The procedure, abridged: as §2

Activity calls are given as the source filed them. No cut-off for these calls is given here.

viability, IC50 and Activity data for 32 compounds are collected here from ChEMBL document CHEMBL4665728, “Synthesis and evaluation of 1,2,4-oxadiazole derivatives as potential anti-inflammatory agents by inhibiting NF-κB signaling pathway in LPS-stimulated RAW 264.7 cells” (Bioorg Med Chem Lett, 2020).

The IC50 is the concentration that inhibits the measured activity by half.

`Fc1ccc(-c2nc(-c3ccc4[nH]ccc4c3)no2)cc1`: the viability at 24 h, 20 µM in data set [1] turned out to be 16.8%.
In the case of `c1ccc(-c2nc(-c3cccc4[nH]ccc34)no2)cc1`, the IC50 turned out to be 13.8 µM in data set [2] and 27 µM in [3]. For the same compound, the viability at 24 h, 20 µM in data set [1] came out at 64.3%. Moreover, the Activity in data set [4] amounted to 45.71%.
Turning to `Fc1cccc(-c2nc(-c3ccc4[nH]ccc4c3)no2)c1`, the viability at 24 h, 20 µM in [1] came out at 17.2%.
On to `Oc1ccc(-c2nc(-c3ccc4[nH]ccc4c3)no2)cc1`, for which the viability at 24 h, 20 µM in data set [1] worked out at 36.5%.
For `c1ccc(-c2nc(-c3c[nH]c4ccccc34)no2)cc1`, the viability at 24 h, 20 µM in [1] was 11.6%.
Regarding `C[C@@H]1C[C@H]2[C@@H]3CCC4=CC(=O)C=C[C@]4(C)[C@@]3(F)[C@@H](O)C[C@]2(C)[C@@]1(O)C(=O)CO` [DEXAMETHASONE], in data set [3], the IC50 was determined as 4.16 µM.
Turning to `C#Cc1ccc(-c2nc(-c3ccc4[nH]ccc4c3)no2)cc1`, the viability at 24 h, 20 µM in [1] was 23.6%.
`c1cc2cc(-c3noc(C4CCC4)n3)ccc2[nH]1`: in data set [1], the viability at 24 h, 20 µM came out at 85.4%. The Activity in data set [4] was determined as 57.58%.
For the compound `COc1ccc(-c2nc(-c3ccc4[nH]ccc4c3)no2)cc1`, the viability at 24 h, 20 µM in data set [1] came out at 41.3%.
On to `c1ccc(-c2nc(C3CCCC3)no2)cc1`, for which the viability at 24 h, 20 µM in [1] stood at 85.4%. Also, in data set [4], the Activity came out at 34.28%.
`c1ccc(-c2nc(-c3cnccn3)no2)cc1`: the viability at 24 h, 20 µM in [1] was 46.2%.
Take `c1ccc(-c2nc(-c3ccc4cc[nH]c4c3)no2)cc1`: in data set [1], the viability at 24 h, 20 µM stood at 31%.
On to `COc1cccc(-c2nc(-c3ccc4[nH]ccc4c3)no2)c1`, for which, in data set [1], the viability at 24 h, 20 µM was determined as 88.1%. Besides, the Activity in data set [4] worked out at 53.94%.
For `c1ccc(-c2noc(-c3ccccc3)n2)cc1`, in data set [1], the viability at 24 h, 20 µM is 42.1%.
On to `C(=C\c1noc(-c2ccccc2)n1)/c1ccccc1`, for which the viability at 24 h, 20 µM in data set [1] was 28.2%.
Regarding `c1ccc(-c2nc(Cc3cccs3)no2)cc1`, the viability at 24 h, 20 µM in [1] came out at 85.2%. Also, the Activity in data set [4] is given as 48.24%.
`c1ccc(-c2nc(-c3cccc4ccccc34)no2)cc1`: the viability at 24 h, 20 µM in data set [1] turned out to be 90.4%. Also, in [4], the Activity is 59.89%.
Consider `c1cc2cc(-c3noc(C4CCOCC4)n3)ccc2[nH]1`, for which the viability at 24 h, 20 µM in data set [1] came to 95.7%. Besides, the Activity in data set [4] is 2.75%.
Take `c1ccc(-c2nc(-c3ccncc3)no2)cc1`: the viability at 24 h, 20 µM in data set [1] was 89%. Also, in data set [4], the Activity is listed as 43.13%.
Regarding `Fc1ccccc1-c1nc(-c2ccc3[nH]ccc3c2)no1`, the viability at 24 h, 20 µM in data set [1] turned out to be 26.4%.
As for `c1ccc(-c2nc(Cc3cccc4ccccc34)no2)cc1`, the viability at 24 h, 20 µM in data set [1] is 92.8%. Further, in data set [4], the Activity is 41.64%.
In the case of `CSc1ccc(-c2nc(-c3ccc4[nH]ccc4c3)no2)cc1`, the viability at 24 h, 20 µM in data set [1] came to 22.8%.
As for `CC(C)C[C@H](NC(=O)[C@H](Cc1ccccc1)NC(=O)c1cnccn1)B(O)O` [BORTEZOMIB], the IC50 in data set [2] worked out at 0.03 µM.
Turning to `c1ccc(-c2nc(-c3ccc4ccccc4c3)no2)cc1`, the viability at 24 h, 20 µM in data set [1] worked out at 86.2%. In addition, the Activity in data set [4] came out at 63.58%.
With `c1cc2cc(-c3noc(C4CCCCC4)n3)ccc2[nH]1`, the viability at 24 h, 20 µM in [1] was determined as 68.8%.
Consider `c1ccc(-c2nc(-c3ccc4[nH]ccc4c3)no2)cc1`, for which the viability at 24 h, 20 µM in [1] is 79.4%. The Activity in data set [4] was 46.76%.
For `COc1ccccc1-c1nc(-c2ccc3[nH]ccc3c2)no1`, the viability at 24 h, 20 µM in data set [1] came out at 45%.
With `Cc1ccc(-c2nc(-c3ccc4[nH]ccc4c3)no2)cc1`, the viability at 24 h, 20 µM in [1] was found to be 51.2%.
Regarding `c1ccc(Cc2noc(-c3ccccc3)n2)cc1`, the viability at 24 h, 20 µM in data set [1] was 89.6%. Further, the Activity in data set [4] is 39.33%.
Regarding `C1=CCC(c2nc(-c3ccc4[nH]ccc4c3)no2)C1`, the viability at 24 h, 20 µM in data set [1] came to 24.3%.
As to `c1coc(-c2nc(-c3ccc4[nH]ccc4c3)no2)c1`, the IC50 in data set [2] stood at 1.35 µM; in [3], 12.8 µM. For the same compound, the Activity result in data set [5] is “Dose-dependent effect”; in data set [6], “Dose-dependent effect”; in [7], “Non-Toxic”; in [8], “Dose-dependent effect”; in [9] it was “Dose-dependent effect”; in data set [13] it was “Dose-dependent effect”. The Activity in data set [4] is 86.6%. Moreover, the viability at 24 h, 20 µM in [1] was 99%. In addition, the result in data set [10], in data set [11] and in [12] was Active.
As for `Cc1ccccc1-c1nc(-c2ccc3[nH]ccc3c2)no1`, in data set [1], the viability at 24 h, 20 µM is 85.3%. Further, in [4], the Activity is 47.22%.
